Data: ChEMBL document CHEMBL1157729, “Structure-activity relationship and mechanism of action studies of manzamine analogues for the control of neuroinflammation and cerebral infections” (J Med Chem, 2010)

What was measured:
Plasmodium berghei [1] = experiment: Antiplasmodial activity against Plasmodium berghei NK65 infected in Swiss Webster mice (Mus musculus) assessed as average parasitaemia at 100 mg/kg, perorally administered 1 day after infection measured after 28 days post infection; format: functional; details: route oral
In short: (§1)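 Male Swiss Webster mice (18-20 g, ≥5/group) inoculated i.p. with 2×10^7 P. berghei NK-65 parasitized RBC, given a single oral dose (100 μl, SSV or dilute HCl vehicle); parasitemia by Giemsa-stained tail blood smears days 5–28; activity as % decrease versus untreated controls on day 5.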

Plasmodium berghei [2] = experiment: Antiplasmodial activity against Plasmodium berghei NK65 infected in Swiss Webster mice (Mus musculus) assessed as parasitaemia cure at 100 mg/kg, perorally administered 1 day after infection measured after 28 days post infection; format: functional; details: route oral
In short: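 P. berghei NK-65 infection in male Swiss Webster mice (18-20 g; 2×10^7 parasitized erythrocytes i.p.; ≥5 per group). A single oral dose of 100 μl, diluted in SSV or 0.01 M HCl, then observation for toxicity signs and body weight. Parasitemia read from Giemsa-stained tail smears from day 5 through day 28. Mice free of parasitemia through day 28 counted as cured.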

[3] = Antineuroinflammatory activity in LPS-stimulated rat neonatal microglia assessed as inhibition of PMA-induced superoxide anion production preincubated 15 mins prior to PMA challenge measured after 70 mins; format: functional, cell-based
Plasmodium berghei [4] = experiment: Antiplasmodial activity against Plasmodium berghei NK65 infected in Swiss Webster mice (Mus musculus) at 10 mg/kg, po; format: functional
Mus musculus = experiment: Toxicity in Plasmodium berghei NK65 infected Swiss Webster mice (Mus musculus) at 10 mg/kg, intraperitoneally for 3 days administered 1 day after infection measured after 5 days post infection; format: organism-based; set-up: dose 10 mg/kg, route intraperitoneal; details: in vivo, ip, 120 h
Plasmodium berghei [5] = experiment: Antiplasmodial activity against Plasmodium berghei NK65 infected in Swiss Webster mice (Mus musculus) assessed as average parasitaemia at 50 mg/kg, perorally administered 1 day after infection measured after 21 days post infection; format: functional; details: route oral; in short: as §1
Plasmodium berghei [6] = experiment: Antiplasmodial activity against Plasmodium berghei NK65 infected in Swiss Webster mice (Mus musculus) assessed as inhibition of parasitaemia at 50 mg/kg, perorally administered 1 day after infection measured after 5 days post infection; format: functional; details: route oral; in short: as §1
Plasmodium berghei [7] = experiment: Antiplasmodial activity against Plasmodium berghei NK65 infected in Swiss Webster mice (Mus musculus) assessed as average parasitaemia at 3.3 mg/kg, perorally administered 1 day after infection for 3 days measured after 14 days post infection; format: functional; details: route oral
In short: (§2)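 Male Swiss Webster mice (18-20 g, ≥5/group) inoculated i.p. with 2×10^7 P. berghei NK-65 parasitized RBC; oral dosing (100 μl, SSV or dilute HCl vehicle) once daily for 3 days from day 1; Giemsa-stained tail blood smears days 5–28; inhibition is % decrease versus untreated controls on day 5.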

Plasmodium berghei [8] = experiment: Antiplasmodial activity against Plasmodium berghei NK65 infected in Swiss Webster mice (Mus musculus) assessed as average parasitaemia at 3.3 mg/kg, perorally administered 1 day after infection for 3 days measured after 21 days post infection; format: functional; details: route oral; in short: as §2
Plasmodium berghei [9] = experiment: Antiplasmodial activity against Plasmodium berghei NK65 infected in Swiss Webster mice (Mus musculus) assessed as average parasitaemia at 1.1 mg/kg, perorally administered 1 day after infection for 3 days measured after 10 days post infection; format: functional; details: route oral
Plasmodium berghei [10] = experiment: Antiplasmodial activity against Plasmodium berghei NK65 infected in Swiss Webster mice (Mus musculus) assessed as average parasitaemia at 50 mg/kg, perorally administered 1 day after infection measured after 28 days post infection; format: functional; details: route oral; in short: as §1
Plasmodium berghei [11] = experiment: Antiplasmodial activity against Plasmodium berghei NK65 infected in Swiss Webster mice (Mus musculus) assessed as suppression of parasitaemia at 10 mg/kg, intraperitoneally administered 1 day after infection for 3 days measured after 5 days post infection relative to control; format: functional; details: Plasmodium berghei, NK65, ip, route intraperitoneal
Plasmodium berghei [12] = experiment: Antiplasmodial activity against Plasmodium berghei NK65 infected in Swiss Webster mice (Mus musculus) assessed as average parasitaemia at 200 mg/kg, perorally administered 1 day after infection measured after 14 days post infection; format: functional; details: Plasmodium berghei, NK65, route oral
In short: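 Male Swiss Webster mice (18-20 g), at least 5 per group, were inoculated ip with 2×10^7 P. berghei NK-65-parasitized red cells from a donor mouse and given a single oral dose (100 μl). Stock was made in SSV or 0.1 M HCl and diluted in SSV or 0.01 M HCl. Parasitemia was read from Giemsa-stained tail blood smears from day 5 to day 28. Cure meant no parasitemia through day 28.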

HeLa [13] = experiment: Cytotoxicity against human HeLa cells after 48 hrs by trypan blue exclusion assay; format: functional
Plasmodium berghei [14] = experiment: Antiplasmodial activity against Plasmodium berghei NK65 infected in Swiss Webster mice (Mus musculus) assessed as average parasitaemia at 10 mg/kg, perorally administered 1 day after infection for 3 days measured after 14 days post infection; format: functional; details: route oral
Plasmodium berghei [15] = experiment: Antiplasmodial activity against Plasmodium berghei NK65 infected in Swiss Webster mice (Mus musculus) assessed as average parasitaemia at 50 mg/kg, perorally administered 1 day after infection measured after 7 days post infection; format: functional; details: route oral; in short: as §1
Plasmodium berghei [16] = experiment: Antiplasmodial activity against Plasmodium berghei NK65 infected in Swiss Webster mice (Mus musculus) assessed as average parasitaemia at 10 mg/kg, perorally administered 1 day after infection for 3 days measured after 10 days post infection; format: functional; details: route oral
HeLa [17] = experiment: Cell cycle arrest in human HeLa cells assessed as decrease in G2/M phase accumulation at 10 uM after 24 hrs by FACS analysis; format: functional; set-up: scale not given: the % may be the effect or the level left
Plasmodium berghei [18] = experiment: Antiplasmodial activity against Plasmodium berghei NK65 infected in Swiss Webster mice (Mus musculus) assessed as average parasitaemia at 100 mg/kg, perorally administered 1 day after infection measured after 10 days post infection; format: functional; details: route oral
Plasmodium berghei [19] = experiment: Antiplasmodial activity against Plasmodium berghei NK65 infected in Swiss Webster mice (Mus musculus) assessed as average parasitaemia at 1.1 mg/kg, perorally administered 1 day after infection for 3 days measured after 14 days post infection; format: functional; details: route oral

`O[C@]12C=C(c3nccc4c3[nH]c3ccccc34)[C@@H]3CCN(CCCC/C=C\CC1)C[C@@]31C[C@@H]3/C=C\CCCCN3[C@H]12` [MANZAMINE A] gave an inhibition in vivo at 100 mg/kg (Plasmodium berghei [1]) of 0%, an inhibition in vivo at 100 mg/kg (Plasmodium berghei [2]) of 100% and an IC50 [3] of 100 nM. For the same compound, the inhibition in vivo at 10 mg/kg (Plasmodium berghei [4]) was over 30%, the Activity (Mus musculus) was “Toxic” and the inhibition in vivo at 50 mg/kg (Plasmodium berghei [5]) was 5.2%. The inhibition in vivo at 50 mg/kg (Plasmodium berghei [6]) was 100%, the inhibition in vivo at 3.3 mg/kg (Plasmodium berghei [7]) was 11.9% and the inhibition in vivo at 3.3 mg/kg (Plasmodium berghei [8]) was 21.6%. It also gave an inhibition in vivo at 1.1 mg/kg (Plasmodium berghei [9]) of 11.5%, an inhibition in vivo at 50 mg/kg (Plasmodium berghei [10]) of 6.25% and an inhibition in vivo at 10 mg/kg (Plasmodium berghei [11]) of 100%. The inhibition in vivo at 200 mg/kg (Plasmodium berghei [12]) was 0%, the Activity (HeLa [13]) was 2 µg/mL and the inhibition in vivo at 10 mg/kg (Plasmodium berghei [14]) was 0.9%. The inhibition in vivo at 50 mg/kg (Plasmodium berghei [15]) was 0%, the inhibition in vivo at 10 mg/kg (Plasmodium berghei [16]) was 0.4% and the Activity (HeLa [17]) was 13.6%. For the same compound, the inhibition in vivo at 100 mg/kg (Plasmodium berghei [18]) was 0% and the inhibition in vivo at 1.1 mg/kg (Plasmodium berghei [19]) was 21.7%.
